The text below walks through data of ChEMBL document CHEMBL4028846, “Insights on the Interaction between Transthyretin and Aβ in Solution. A Saturation Transfer Difference (STD) NMR Analysis of the Role of Iododiflunisal” (J Med Chem, 2017).

The Kd is the equilibrium constant for the complex coming apart.

The target in experiment [1] is T1, Transthyretin (Homo sapiens, UniProt P02766). As to the kind of experiment: Binding affinity to recombinant human transthyretin expressed in Escherichia coli BL21 at 1:45 protein to ligand molar ratio in presence of EGCG by STD-NMR spectroscopic method.
Experiment [2] concerns the target T1, Transthyretin. As to the kind of experiment: Binding affinity to recombinant human transthyretin expressed in Escherichia coli BL21 at 1:45 protein to ligand molar ratio by STD-NMR spectroscopic method. Summed up: (§1)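 Human recombinant WT TTR expressed in E. coli, purified by ion exchange then preparative gel electrophoresis. Protein 20−50 μM in PBS pH 6.0, […] 1:20 to 1:50, 298−313 K, optimized per case. On-resonance at aliphatic region (δ −0.2 to 0.16 ppm), off-resonance δ 100 ppm. Saturation by 20 ms PC9 pulse train, 2 s total, 600 MHz.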

In experiment [3] the target is T1, Transthyretin. As to the kind of experiment: Binding affinity to recombinant human transthyretin expressed in Escherichia coli BL21 at 1:45 protein to ligand molar ratio in presence of IDIF by STD-NMR spectroscopic method.
In experiment [4] the target is T1, Transthyretin. As to the kind of experiment: Binding affinity to recombinant human transthyretin expressed in Escherichia coli BL21 at 1:20 to 1:50 […] molar ratio by STD-NMR spectroscopic method. Summed up:
as §1

Experiment [5] addresses T1, Transthyretin. As to the kind of experiment: Binding affinity to recombinant human transthyretin expressed in Escherichia coli BL21 at 1:4 protein to ligand molar ratio in presence of EGCG by STD-NMR spectroscopic method.
Experiment [6] concerns the target T1, Transthyretin. As to the kind of experiment: Binding affinity to recombinant human transthyretin expressed in Escherichia coli BL21 by STD-NMR spectroscopic method. The method in brief: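 Human recombinant WT TTR expressed in E. coli, purified by ion exchange then preparative gel electrophoresis. On-resonance at aliphatic region (δ −0.2 to 0.16 ppm), off-resonance δ 100 ppm. Saturation by 20 ms PC9 pulse train, 2 s total, 600 MHz.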

The target in experiment [7] is T1, Transthyretin. As to the kind of experiment: Binding affinity to recombinant human transthyretin expressed in Escherichia coli BL21 at 1:50 protein to ligand molar ratio by STD-NMR spectroscopic method. Summed up: as §1

Calls of active or inactive are those of the source. The rule behind the calls is not given here.

Turning to `CC(C)C[C@H](NC(=O)[C@H](CCCCN)NC(=O)[C@H](CCC(N)=O)NC(=O)[C@H](Cc1cnc[nH]1)NC(=O)[C@H](Cc1cnc[nH]1)NC(=O)[C@@H](N)C(C)C)C(=O)N[C@H](C(=O)N[C@@H](Cc1ccccc1)C(=O)N[C@@H](Cc1ccccc1)C(=O)N[C@@H](C)C(=O)N[C@@H](CCC(=O)O)C(=O)N[C@@H](CC(=O)O)C(=O)N[C@H](C(=O)NCC(=O)N[C@@H](CO)C(=O)N[C@@H](CC(N)=O)C(=O)N[C@@H](CCCCN)C(=O)O)C(C)C)C(C)C`, the result on Transthyretin [1] was inactive. In addition, the outcome on Transthyretin [2] and on Transthyretin [3] was Active.

Regarding `C[C@H](NC(=O)[C@@H](N)CC(=O)O)C(=O)N[C@@H](CCC(=O)O)C(=O)N[C@@H](Cc1ccccc1)C(=O)N[C@@H](CCCNC(=N)N)C(=O)N[C@@H](Cc1cnc[nH]1)C(=O)N[C@@H](CC(=O)O)C(=O)N[C@@H](CO)C(=O)NCC(=O)N[C@@H](Cc1ccc(O)cc1)C(=O)N[C@@H](CCC(=O)O)C(=O)O`, at Transthyretin [4], the result was inactive.

On to H-YEVHHQKLVFF-OH, for which the outcome on Transthyretin [4] was inactive.

In the case of `CN(C)C[C@H](O)[C@@H](O)[C@H](O)[C@H](O)CO.O=C(O)c1cc(-c2ccc(F)cc2F)ccc1O`, the result on Transthyretin [4] was Active.

With `CN(C)C[C@H](O)[C@@H](O)[C@H](O)[C@H](O)CO.O=C(O)c1cc(-c2ccc(F)cc2F)cc(I)c1O`, the outcome on Transthyretin [4] and on Transthyretin [5] was Active.

`O=C(O[C@@H]1Cc2c(O)cc(O)cc2O[C@@H]1c1cc(O)c(O)c(O)c1)c1cc(O)c(O)c(O)c1` [EPIGALOCATECHIN GALLATE]: on Transthyretin [6], the Kd worked out at 400 nM. Also, on Transthyretin [7], the outcome was Active.
